Assay outcomes from PubChem.
CHO parental Ca: signal in parental CHO cells, OX1R antagonist counter-screen; AID 463079; parental CHO-K1, ATP-induced calcium, Fluo-8 fluorescence; inhibition, % at 5.6 µM; 330,000 compounds, 0.63% hits;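 active = inhibition above that plate's mean sample inhibition plus 3 SD, cut at about 26% in these data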;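 also: 0% = ATP-challenged DMSO wells and 100% = DMSO wells without ATP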
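test system = CHO parental line | reagent = ATP stimulus | measured by = intracellular calcium via Fluo-8 no-wash fluorescent dye | control set = ATP and no-ATP DMSO wells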
OX1R antag-1: blocks the human orexin 1 receptor; 330,000 compounds, 0.43% hits; O43613; CHO/OX1R cells, Fluo-8 calcium fluorescence, orexin A; inhibition, % at 5 µM;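 active = inhibition above its plate's threshold, mean inhibition of all tested compounds on the plate plus 3 SD, cut at about 37% in these data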;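 also: 0% = orexin A challenge wells and 100% = SB-334867-A antagonist wells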
zfTRPN1 agonist: agonists of zebrafish TRPN1 channel; HEK293 zebrafish TRPN1-YFP, Fluo-8 calcium fluorescence; 100% = response to 87 µM carbachol; activation, % at 3 µM; 220,000 compounds, 0.18% hits; AID 1424;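 active = activation above its plate's cutoff, the mean activation of test wells on that plate plus 3 SD, cut at about 19% in these data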;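 also: 0% = DMSO alone and 100% = 87 µM carbachol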
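Material: zebrafish TRPN1-YFP in HEK293 cells; Doses: single test compound dose, 3 µM nominal, 0.3% DMSO; Timing: dye loading 1 h at 37 °C, then 30 min room temperature; Technique: intracellular calcium fluorescence with Fluo-8; Benchmarks: high carbachol 87 µM, low DMSO alone.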
TRPML3 agonist: activates the human TRPML3 channel. activation, % at 3 µM. 220,000 compounds, 0.29% hits. HEK293 TRPML3-YFP, Fluo-8 calcium fluorescence; 100% = the carbachol control signal;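 active = activation above its plate's cutoff, the mean activation of the plate's test wells plus 3 SD, cut at about 12% in these data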;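 also: 0% = DMSO only wells and 100% = carbachol wells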
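Test system: TRPML3-YFP stable HEK293 cells. Doses: single point at 3 µM. Incubation: dye loading 1 h 37 °C then 30 min ambient, 125 s read. Signal: Fluo-8 calcium dye fluorescence, ex 470-495, em 515-575 nm. Measure: percent activation from peak-to-basal fluorescence ratio, scaled between DMSO and carbachol.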
OX1R antag-2: OX1R (human) antagonism. O43613. OX1R-expressing cells, FRET antagonist read-out. inhibition, % at 6.6 µM. 330,000 compounds, 1.8% hits; in the data active = inhibition mostly above about 38%, no sharp cut-off; inactive = mostly below about 40%;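 also: 0% = agonist challenge alone and 100% = reference antagonist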
GPR7 antag: human neuropeptides B/W receptor 1 antagonism; P48145; GPR7-expressing cells, fluorescence antagonist assay; inhibition, % at 4.4 µM; 290,000 compounds, 1.1% hits; AID 1861; in the data active = inhibition above about 16%, passing the limit was not always enough;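 also: cells stimulated with the agonist NPW; 0% = agonist with vehicle and 100% = vehicle without agonist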
Target sequence (P48145 whole entry, looked up): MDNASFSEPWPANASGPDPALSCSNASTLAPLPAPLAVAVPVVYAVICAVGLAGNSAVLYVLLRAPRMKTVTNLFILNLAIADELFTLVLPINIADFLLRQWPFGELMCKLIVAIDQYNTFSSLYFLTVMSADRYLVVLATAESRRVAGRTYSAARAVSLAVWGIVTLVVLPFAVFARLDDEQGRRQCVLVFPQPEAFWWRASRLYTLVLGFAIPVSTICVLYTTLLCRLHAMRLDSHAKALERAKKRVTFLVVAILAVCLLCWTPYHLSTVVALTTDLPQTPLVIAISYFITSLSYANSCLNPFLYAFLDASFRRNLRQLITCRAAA
OX1R Ca confirm: confirmation of human orexin 1 receptor antagonists; shares compounds with OX1R antag-1; CHO/OX1R cells, orexin A calcium Fluo-8 fluorescence; inhibition, % at 5 µM; 1,100 compounds, 38% hits; AID 492963; in the data active = inhibition above about 29%;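 also: 0% = agonist challenge alone and 100% = reference antagonist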
CHO Ca counter: counter-screen for OX1R antagonists: effect in parental CHO cells; 1,100 compounds, 9.3% hits; parental CHO-K1, ATP-induced calcium, Fluo-8 fluorescence; inhibition, % at 5.6 µM; shares compounds with OX1R antag-1;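 active = inhibition above a per-plate limit, the mean inhibition of that plate's test compounds plus 3 SD, cut at about 25% in these data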;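 also: 0% = ATP challenge with DMSO and 100% = DMSO without ATP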
OX1R HTRF confirm: OX1R (human) antagonism, HTRF confirmed. OX1R-expressing cells, HTRF antagonist assay. shares compounds with OX1R antag-2. AID 492964. inhibition, % at 6.6 µM. 1,800 compounds, 49% hits; in the data active = inhibition above about 55%;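 also: CHO cells expressing OX1R stimulated with orexin A at about EC80; 0% = agonist challenge alone and 100% = reference antagonist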
CHO-K1 HTRF cnt: signal in parental CHO-K1 cells, OX1R antagonist counter-screen; HTRF counterscreen; inhibition, % at 6.6 µM; AID 493232; shares compounds with OX1R antag-2; 1,800 compounds, 48% hits; in the data active = inhibition above about 17%;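 also: 0% = agonist challenge with vehicle and 100% = vehicle alone without agonist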
Numbers without * were called inactive; · = not tested or not shown. In the library only some 3.2% were active in any assay of this set; here they are far more common.

SMILES	CHO parental Ca	OX1R antag-1	zfTRPN1 agonist	TRPML3 agonist	OX1R antag-2	GPR7 antag	OX1R Ca confirm	CHO Ca counter	OX1R HTRF confirm	CHO-K1 HTRF cnt
CCc1cc2c(SCC(=O)N(CC)c3c(N)n(Cc4ccccc4)c(=O)[nH]c3=O)ncnc2s1	-15.9	39.9	-0.1	0.2	84.2*	3.1	47.9*	-9.4	92.6*	1.3
CCN(C(=O)CN1CCN(c2cccc(C(F)(F)F)c2)CC1)c1c(N)n(Cc2ccccc2)c(=O)[nH]c1=O	-15.4	-2.6	0.3	0.8	27.9	-10.6	·	·	·	·
CCOC(=O)c1cnc(SCc2nc(N)nc(Nc3ccccc3)n2)nc1N	-26.6	38.2	0.3	-0.6	73.1*	-12.5	34.7*	-23.7	48.5	6.0
COc1cc(C2CC(=O)Oc3cc(C)cc(C)c32)cc(OC)c1OC (stereo unspecified)	-15.0	-7.5	·	·	9.5	·	·	·	·	·
O=C(NCc1ccccc1)C1CCCN(S(=O)(=O)c2cccc3nonc23)C1 (stereo unspecified)	-9.6	-29.7	-0.2	-0.7	54.6	3.0	·	·	·	·
COc1ccc(N(CC(=O)NCCc2cccc(C)c2)S(=O)(=O)c2c(C)noc2C)cc1	-23.2	81.3*	·	·	102.6*	-6.8	68.1*	-9.8	91.3*	5.1
CCN(Cc1ccccc1)c1ccc(/C=C(\C#N)c2ccccn2)cc1	-23.7	-25.1	1.8	1.7	25.1	-15.9	·	·	·	·
O=C(Nc1nccs1)c1ccc(-c2ccc(F)c(Cl)c2)o1	-16.8	47.3*	·	·	97.4*	-20.6	18.6	-15.3	71.8*	12.8
Cc1nc2c(-c3ccccc3)c(C)nn2c(N)c1-c1ccccc1	-17.0	46.4*	-0.2	2.4	81.0*	-5.7	26.9	5.5	78.6*	12.4
COc1cc(/C=C2\CCCc3c2nc2ccccc2c3C(=O)O)cc([N+](=O)[O-])c1O	-5.7	-0.9	·	·	59.2	-7.9	·	·	·	·
COc1ccc2c(c1)NC(c1cc(Cl)cc(Cl)c1O)c1cccn1-2 (stereo unspecified)	·	·	1.4	1.0	·	-9.6	·	·	·	·
COCCn1c(C)cc(C(=O)COC(=O)c2ccc([N+](=O)[O-])o2)c1C	0.9	-9.7	0.1	1.3	30.6	3.6	·	·	·	·
Cn1c(N)c(C(=O)N/N=C/c2ccccc2)sc1=S	-8.0	90.9*	0.6	0.5	93.1*	-0.2	72.8*	6.2	94.9*	17.0*
COC(=O)c1ccccc1NC(=O)CC(=O)Nc1ccccc1C(=O)OC	-19.2	40.5	·	·	78.5*	-0.6	56.0*	-7.2	84.3*	5.6
O=C(NCC(=O)N1CCCCC1)c1ccc2ccccc2c1	2.5	11.9	·	·	7.7	-12.0	·	·	·	·
CCN(CC)C(=O)CSc1nc2c(sc(=S)n2-c2ccccc2OC)c(=O)n1-c1ccccc1	-35.7	31.4	·	·	75.7*	1.5	38.5*	-8.2	69.2*	0.6
COc1ccccc1NC(=O)CCC(=O)OCC(=O)c1ccc(C)c([N+](=O)[O-])c1	-10.0	0.2	·	·	30.8	-15.6	·	·	·	·
CCn1c(C)csc1=NC(=O)c1ccccc1O	-15.6	54.0*	1.7	0.9	95.0*	-6.7	41.8*	11.2	90.5*	0.2
Cc1ccc(S(=O)(=O)NCC(=O)OCC(=O)N(CCC#N)c2ccccc2)cc1	-13.7	-16.4	·	·	12.9	·	·	·	·	·
COc1ccc(C(=O)Nc2nc3c(s2)Cc2cc(OC)ccc2-3)cc1	-3.8	-19.9	-0.4	0.0	15.1	-1.7	·	·	·	·
Cc1cc(=O)cc(C)n1-c1ccccc1Br	-1.4	-5.4	·	·	10.3	-1.6	·	·	·	·
O=C(O)CCSCCCN1C(=O)c2cccc3cccc(c23)C1=O	-1.1	-12.1	0.8	0.4	14.5	-2.9	·	·	·	·
CC(=O)Nc1ccc(NC(=O)CCCCCn2nnc3ccccc3c2=O)cc1	·	·	·	·	·	-10.4	·	·	·	·
